Experiment [1] has as its target T1, Peroxisome proliferator-activated receptor gamma (Homo sapiens) (UniProt P37231).
T1 sequence (whole entry): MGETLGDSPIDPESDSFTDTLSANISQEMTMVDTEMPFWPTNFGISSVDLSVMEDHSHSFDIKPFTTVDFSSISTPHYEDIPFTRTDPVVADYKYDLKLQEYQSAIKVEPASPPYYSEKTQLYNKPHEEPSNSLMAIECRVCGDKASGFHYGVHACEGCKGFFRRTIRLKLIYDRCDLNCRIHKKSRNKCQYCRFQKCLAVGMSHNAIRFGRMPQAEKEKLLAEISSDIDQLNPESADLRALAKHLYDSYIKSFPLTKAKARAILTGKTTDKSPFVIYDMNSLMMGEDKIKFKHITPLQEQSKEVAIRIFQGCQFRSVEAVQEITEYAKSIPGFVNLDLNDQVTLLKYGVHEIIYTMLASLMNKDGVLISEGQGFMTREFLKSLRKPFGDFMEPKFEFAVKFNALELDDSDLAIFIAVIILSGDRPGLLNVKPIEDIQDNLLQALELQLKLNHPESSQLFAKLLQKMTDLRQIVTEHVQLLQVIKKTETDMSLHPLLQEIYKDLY
The experiment can be described thus: Agonist activity at human PPARgamma expressed in african green monkey COS7 cells at 1 uM by Gal4 transactivation assay relative to pioglitazone. The format is functional, cell-based. The note with it: COS-7.

Experiment [2] has as its target T2, Peroxisome proliferator-activated receptor delta (Homo sapiens) (UniProt Q03181).
T2 sequence (whole entry): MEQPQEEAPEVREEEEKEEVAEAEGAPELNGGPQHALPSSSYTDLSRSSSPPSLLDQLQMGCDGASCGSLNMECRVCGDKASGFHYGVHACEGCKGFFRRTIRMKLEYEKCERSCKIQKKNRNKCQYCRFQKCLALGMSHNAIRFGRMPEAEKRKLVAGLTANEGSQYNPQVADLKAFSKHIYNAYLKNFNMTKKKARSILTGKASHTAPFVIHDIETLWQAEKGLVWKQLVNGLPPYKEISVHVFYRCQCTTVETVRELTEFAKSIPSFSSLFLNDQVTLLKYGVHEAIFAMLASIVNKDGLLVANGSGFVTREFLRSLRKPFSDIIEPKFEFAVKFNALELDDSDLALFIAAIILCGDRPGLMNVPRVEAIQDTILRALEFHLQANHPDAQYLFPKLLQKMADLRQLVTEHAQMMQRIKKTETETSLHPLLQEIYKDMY
The experiment can be described thus: Agonist activity at human PPARbeta expressed in african green monkey COS7 cells at 10 uM by Gal4 transactivation assay. The format is functional, cell-based. The note with it: COS-7.

The target of experiment [3] is T3, Peroxisome proliferator-activated receptor alpha (Homo sapiens) (UniProt Q07869).
T3 sequence (whole entry): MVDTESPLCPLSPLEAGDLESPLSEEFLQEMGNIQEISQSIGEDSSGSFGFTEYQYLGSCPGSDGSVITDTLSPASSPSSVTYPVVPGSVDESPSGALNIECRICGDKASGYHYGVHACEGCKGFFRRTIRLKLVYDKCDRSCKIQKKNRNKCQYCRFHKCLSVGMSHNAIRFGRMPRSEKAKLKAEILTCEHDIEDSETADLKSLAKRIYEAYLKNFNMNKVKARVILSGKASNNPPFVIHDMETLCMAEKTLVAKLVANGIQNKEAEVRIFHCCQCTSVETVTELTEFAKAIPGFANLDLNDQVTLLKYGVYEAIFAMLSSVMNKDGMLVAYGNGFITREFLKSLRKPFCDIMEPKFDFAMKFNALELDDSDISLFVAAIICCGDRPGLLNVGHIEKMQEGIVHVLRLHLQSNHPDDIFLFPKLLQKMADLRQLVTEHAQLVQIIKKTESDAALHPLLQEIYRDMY
The experiment can be described thus: Agonist activity at human PPARalpha expressed in african green monkey COS7 cells at 1 uM by Gal4 transactivation assay relative to GW-7647. The experiment is classed as functional, cell-based. The note with it: COS-7.

For experiment [4], the target named is T4, Peroxisome proliferator-activated receptor gamma (Homo sapiens, UniProt P37231).
T4 sequence (P37231 whole entry): T1 sequence (whole entry)
The experiment can be described thus: Agonist activity at human PPARgamma expressed in african green monkey COS7 cells by Gal4 transactivation assay. The format is functional, cell-based, COS-7. Put shortly: (§1)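 COS7 cells were grown in DMEM with FCS, sodium pyruvate and penicillin/streptomycin at 37 °C, 5% CO2, and seeded at 30,000 cells/well the day before transfection. They were lipofected with pFR-Luc, pRL-SV40 and the Gal4-hPPAR-LBD plasmid of each subtype. After 5 h, cells received serum-free DMEM with 0.1% DMSO plus compound, incubated overnight, then Dual-Glo luciferase read-out. Triplicate wells, ≥3 independent experiments; EC50 from mean values.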

A further experiment deals with COS-7. Put plainly: Selectivity ratio of EC50 for human PPARgamma to EC50 for human PPARalpha expressed in african green monkey COS7 cells. The format is cell-based.
Experiment [5] concerns the target T5, Peroxisome proliferator-activated receptor alpha (Homo sapiens, UniProt Q07869).
T5 sequence (Q07869 whole entry): T3 sequence (whole entry)
The experiment can be described thus: Agonist activity at human PPARalpha expressed in african green monkey COS7 cells by Gal4 transactivation assay. The format is functional, cell-based, COS-7. The essentials: as §1

Experiment [6] deals with T2, Peroxisome proliferator-activated receptor delta (Homo sapiens). The experiment can be described thus: Agonist activity at human PPARbeta expressed in african green monkey COS7 cells at 10 uM by Gal4 transactivation assay relative to L165041. The experiment is classed as functional, cell-based. As to conditions: COS-7.
The target of experiment [7] is T6, Peroxisome proliferator-activated receptor delta (Homo sapiens, UniProt Q03181).
T6 sequence (Q03181 whole entry): T2 sequence (whole entry)
Put plainly: Agonist activity at human PPARbeta expressed in african green monkey COS7 cells by Gal4 transactivation assay. The experiment is classed as functional, cell-based, COS-7. The essentials:
as §1

In experiment [8] the target is T2, Peroxisome proliferator-activated receptor delta (Homo sapiens). The experiment can be described thus: Agonist activity at human PPARbeta expressed in african green monkey COS7 cells at 1 uM by Gal4 transactivation assay relative to L165041. The format is functional, cell-based. The note with it: COS-7.
In experiment [9] the target is T3, Peroxisome proliferator-activated receptor alpha (Homo sapiens). The experiment can be described thus: Agonist activity at human PPARalpha expressed in african green monkey COS7 cells at 10 uM by Gal4 transactivation assay. The format is functional, cell-based. As to conditions: COS-7.
For experiment [10], the target named is T1, Peroxisome proliferator-activated receptor gamma (Homo sapiens). The experiment can be described thus: Agonist activity at human PPARgamma expressed in african green monkey COS7 cells at 10 uM by Gal4 transactivation assay. The experiment is classed as functional, cell-based. The note with it: COS-7.

Structures are written as SMILES. Activity calls are given as the source filed them. No cut-off for these calls is given here.

Turning to `CCCCC(Sc1ccc(OCCCOc2ccccc2)cc1)C(=O)O` (centres undefined), the Activity in [1] was 83%; in experiment [3] it was 76%. For the same compound, the outcome in experiment [2] was inactive. Moreover, the EC50 in experiment [4] came out at 2600 nM; in experiment [5], 290 nM. Moreover, the Ratio EC50 in the experiment on COS-7 stood at 9.
Take `CCCCC(Sc1ccc(OCCCOc2cccc(C)c2C)cc1)C(=O)O` (centres undefined): the Activity in experiment [1] came to 82%; in experiment [3], 113%. Besides, the result in [2] was inactive. Also, the EC50 in [4] came out at 3000 nM; in experiment [5], 56 nM. Moreover, the Ratio EC50 in the experiment with COS-7 is 54.
`CCCCC(Sc1ccc(OCCCOc2cccc3c2CCCC3)cc1)C(=O)O` (centres undefined): the Activity in experiment [1] was determined as 107%; in experiment [3], 101%. In experiment [2], the result was inactive. Besides, the half-maximal effective concentration (EC50) in experiment [4] turned out to be 8100 nM; in experiment [5] it was 190 nM.
Consider `CCCCC(Sc1ccc(OCCCOc2ccc(C)cc2)cc1)C(=O)O` (centres undefined), for which the Activity in [1] came to 87%; in experiment [3], 91%; in experiment [6], 31%. Moreover, the values for the EC50 in [4] and in experiment [5] were 930 nM and 85 nM, respectively.
Take `CCCCC(Sc1ccc(OCCCOc2ccc(Cl)c(C(F)(F)F)c2)cc1)C(=O)O` (centres undefined): the Activity in experiment [1] worked out at 96%; in experiment [3], 65%. The outcome in experiment [2] was inactive. Moreover, the values for the EC50 in [4] and in experiment [5] were 7800 nM and 390 nM, respectively.
The corresponding values for `CCCCC(Sc1ccc(OCCCOc2ccccc2OC)cc1)C(=O)O` (centres undefined) are 85%, 92%, “inactive”, 1600 nM and 550 nM.
The corresponding values for `CCCCC(Cc1ccc(OCCCOc2cccc(C)c2C)cc1)C(=O)O` (centres undefined) are 120%, 73%, “inactive”, 4200 nM and 1500 nM.
The like results for `CCCC[C@H](Sc1ccc(OCCCOc2cccc(C)c2C)cc1)C(=O)O` were, in that order, 77%, 94%, “inactive”, 9900 nM and 1700 nM.
As for `CCCCC(Sc1ccc(OCCCOc2ccccc2C(C)C)cc1)C(=O)O` (centres undefined), the Activity in experiment [1] is 92%; in experiment [3], 89%. The result in experiment [2] was inactive. Besides, the EC50 stood at 4100 nM in experiment [4] and 2000 nM in experiment [5].
On to `CCCCC(Sc1ccc(OCCCOc2cccc(C(C)C)c2)cc1)C(=O)O` (centres undefined), for which the Activity in experiment [1] came out at 91%; in experiment [3] it was 98%. Besides, the outcome in experiment [2] was inactive. For the same compound, the EC50 in experiment [4] amounted to 5300 nM; in experiment [5], 150 nM.
As to `CCCCC(Sc1ccc(OCCCOc2ccc(-c3ccccc3)cc2)cc1)C(=O)O` (centres undefined), the Activity in experiment [1] is 108%; in [3] it was 125%. Besides, the outcome in [2] was inactive. Besides, the values for the EC50 in experiment [4] and in experiment [5] were 540 nM and 110 nM, respectively. The Ratio EC50 in the experiment on COS-7 came out at 5.
As for `Cc1cccc(OCCCOc2ccc(SCC(=O)O)cc2)c1C`, the values for the Activity in [1], in experiment [3] and in experiment [8] were 77%, 81% and 52%, respectively. In addition, the EC50 in experiment [4] came out at 3800 nM; in experiment [7], 1400 nM; in experiment [5], 600 nM.
Take `CCCCC(Sc1ccc(OCCCOc2ccccc2C)cc1)C(=O)O` (centres undefined): the Activity worked out at 114% in experiment [1] and 64% in [3]. Moreover, the outcome in [2] was inactive. Besides, the figures for the EC50 in experiment [4] and in [5] were 2300 nM and 250 nM, respectively.
Regarding `CCCCC(Sc1ccc(OCCCOc2cccc(C)c2)cc1)C(=O)O` (centres undefined), the values for the Activity in experiment [1] and in experiment [3] were 96% and 80%, respectively. Further, the result in experiment [2] was inactive. Besides, the EC50 in experiment [4] is 3000 nM; in experiment [5] it was 90 nM.
On to `CCCC/C(=C\c1ccc(OCCCOc2cccc(C)c2C)cc1)C(=O)O`, for which the result in experiment [2], in experiment [9] and in experiment [10] was inactive.
As to `CCCCC(Sc1ccc(OCCCOc2cccc(C(F)(F)F)c2)cc1)C(=O)O` (centres undefined), the Activity in experiment [1] is 68%; in experiment [3], 75%. Besides, the result in [2] was inactive. The results for the EC50 in experiment [4] and in [5] were 4600 nM and 25 nM, respectively.
In the case of `Cc1cccc(OCCCOc2ccc(CCC(=O)O)cc2)c1C`, the Activity was found to be 54% in experiment [1], 63% in experiment [3] and 72% in [8]. In addition, the EC50 worked out at 15700 nM in experiment [4], 11200 nM in experiment [7] and 13800 nM in experiment [5].
Turning to `CCCC[C@@H](Sc1ccc(OCCCOc2cccc(C)c2C)cc1)C(=O)O`, the Activity in experiment [1] amounted to 125%; in experiment [3], 115%. For the same compound, the outcome in [2] was inactive. The EC50 in experiment [4] was 3900 nM; in experiment [5], 11 nM.
With `CCCCC(Sc1ccc(OCCCOc2ccc(C)c(C)c2)cc1)C(=O)O` (centres undefined), the Activity in experiment [1] worked out at 61%; in experiment [3], 72%. For the same compound, the outcome in experiment [2] was inactive. In addition, the values for the EC50 in experiment [4] and in [5] were 3500 nM and 21 nM, respectively.
The like results for `CCCCC(Sc1ccc(OCCCOc2cccc(OC)c2)cc1)C(=O)O` (centres undefined) were, in that order, 85%, 85%, “inactive”, 1200 nM and 49 nM.
On to `CCCCC(Sc1ccc(OCCCOc2ccc3ncccc3c2)cc1)C(=O)O` (centres undefined), for which the results for the Activity in [1] and in [3] were 49% and 95%, respectively. Besides, in experiment [2], the outcome was inactive. Moreover, the EC50 stood at 1300 nM in [4] and 220 nM in experiment [5]. For the same compound, the Ratio EC50 in the experiment with COS-7 is 6.

What is called EC50 is the concentration needed to bring the measured effect to its halfway point.

(Values after ChEMBL document CHEMBL1154014, “Discovery of a novel class of 2-mercaptohexanoic acid derivatives as highly active PPARalpha agonists” (Bioorg Med Chem Lett, 2009).)
